Results on one compound are retold here after ChEMBL document CHEMBL3272319, “Alkyl streptozotocin analogues with improved biological activities” (J Med Chem, 1976).

One series concerns Mus musculus. The experiment in a line: Toxicity in ICR mouse allografted with mouse S180A assessed as mortality at 125 mg/kg, ip qd for 5 days. It counts as organism-based. On the set-up: dose 125 mg/kg, route intraperitoneal. The following applies: in vivo, 120 h. In outline: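 Ascites Sarcoma 180 (1 × 10^7 cells) implanted into ICR mice, six per group; compound in saline ip once daily days 1-5; sacrifice on day 7; total packed cell volume (ascites volume × PCV) compared with controls as T/C %; mortality recorded.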

Series [1] can be described thus: Antitumor activity against mouse S180A allografted in ICR mouse assessed as tumor growth at 125 mg/kg, ip qd for 5 days measured on day 7 relative to control. The following applies: route intraperitoneal. It counts as functional. In outline: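 Ascites Sarcoma 180 (1 × 10^7 cells) implanted into ICR mice, six animals per group. Five daily ip injections in saline (days 1–5). Sacrificed day 7. T/C % computed from total packed cell volume (ascites volume × PCV) vs controls. Grades: 100-66 = -, 65-41 = +, 40-11 = ++, 10-0 = +++.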

A further series has as its system Rattus norvegicus. The experiment in a line: Diabetogenic activity in iv dosed Wistar rat assessed as increase in blood sugar level administered as single dose by glucose oxidase method. The class given is ADME, organism-based. The following applies: in vivo. In outline:
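Male Wistar rats, about 200 g, five per group, fasted 16 h. Single iv dose into the femoral vein in physiological saline, equimolar across compounds. Caudal-vein blood sampled at set times over 24 h. Sugar measured by glucose oxidase.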

In general, T/C refers to the result in the treated group divided by that in the control group, in per cent. For the compound `CCCCN(N=O)C(=O)N[C@H]1[C@@H](OC)O[C@H](CO)[C@@H](O)[C@@H]1O`, the Activity entry in the series with Mus musculus and in the series on Rattus norvegicus was “Non-toxic” throughout. Also, the T/C in series [1] is reported as 75%.
